Measurements from ChEMBL document CHEMBL1142550, “Thiopyrano[2,3-e]indol-2-ones: angelicin heteroanalogues with potent photoantiproliferative activity” (Bioorg Med Chem, 2008).
Activity calls are given as the source filed them. No cut-off for these calls is given here.

Assays:
Jurkat [1] = assay: Photocytotoxicity against human JURKAT cells treated 30 mins before 2.5 J/cm'2 UVA irradiation measured after 72 hrs by MTT assay; format: functional, cell-based; settings: light or radiation study
HT-1080 [2] = assay: Photocytotoxicity against human HT1080 cells treated 30 mins before 3.75 J/cm'2 UVA irradiation measured after 72 hrs by MTT assay; format: functional, cell-based; settings: HT-1080, light or radiation study
[3] = Photocytotoxicity against human NCTC 2544 cells treated 30 mins before 3.75 J/cm'2 UVA irradiation measured after 72 hrs by MTT assay; format: functional, cell-based; settings: NCTC-2544, light or radiation study
[4] = Photocytotoxicity against human NCTC 2544 cells treated 30 mins before 2.5 J/cm'2 UVA irradiation measured after 72 hrs by MTT assay; format: functional, cell-based; settings: NCTC-2544, light or radiation study
HT-1080 [5] = assay: Photocytotoxicity against human HT1080 cells treated 30 mins before 2.5 J/cm'2 UVA irradiation measured after 72 hrs by MTT assay; format: functional, cell-based; settings: HT-1080, light or radiation study
Jurkat [6] = assay: Photocytotoxicity against human JURKAT cells treated 30 mins before 3.75 J/cm'2 UVA irradiation measured after 72 hrs by MTT assay; format: functional, cell-based; settings: light or radiation study
HL-60 [7] = assay: Photocytotoxicity against human HL-60 cells treated 30 mins before 2.5 J/cm'2 UVA irradiation measured after 72 hrs by MTT assay; format: functional, cell-based; settings: HL-60, light or radiation study
LoVo [8] = assay: Photocytotoxicity against human LoVo cells treated 30 mins before 2.5 J/cm'2 UVA irradiation measured after 72 hrs by MTT assay; format: functional, cell-based; settings: light or radiation study
LoVo [9] = assay: Photocytotoxicity against human LoVo cells treated 30 mins before 3.75 J/cm'2 UVA irradiation measured after 72 hrs by MTT assay; format: functional, cell-based; settings: light or radiation study
HL-60 [10] = assay: Photocytotoxicity against human HL-60 cells treated 30 mins before 3.75 J/cm'2 UVA irradiation measured after 72 hrs by MTT assay; format: functional, cell-based; settings: HL-60, light or radiation study
Jurkat [11] = assay: Induction of apoptosis in human JURKAT cells assessed as decrease in intracellular GSH levels treated 30 mins before 2.5 J/cm'2 UVA irradiation measured after 24 hrs by flow cytometry; format: functional, cell-based
Outline: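 Jurkat cells were irradiated (2.5 J cm⁻²) with drug at several concentrations. At 24 h cells were harvested and incubated with monobromobimane 50 μM for 10 min at 37 °C. GS-mBBr was measured by flow cytometry (ex 354, em 450). Values are mean ± SEM, n=3.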

Escherichia coli [12] = assay: Induction of DNA photodamage of Escherichia coli pBR322 exposed to 3.5 J/cm'2 UVA irradiation in presence of reduced glutathione
Outline: (§1)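 pBR322 supercoiled plasmid (100 ng) in 10 mM phosphate buffer pH 7.2 irradiated with UVA (365 nm, 4.0 mW cm⁻²; 3.5 J cm⁻²) at [DNA]/[drug] ratios 1, 2 and 4. Aliquots were then incubated at 37 °C with Fpg or Endo III. Scavenger runs used drug ratio 1 with mannitol 10 mM, GSH 1 mM or NaN₃ 10 mM. Samples were run on 1% agarose in TAE, 70 V, 4 h. Read-out was % form II by densitometry, mean ± SEM of three independent experiments.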

Jurkat [13] = assay: Induction of apoptosis in human JURKAT cells assessed as increase in cardiolipin oxidation treated 30 mins before 2.5 J/cm'2 UVA irradiation measured after 24 hrs by N-nonyl acridine orange staining; format: functional, cell-based
Outline: (§2)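 Jurkat cells were irradiated (UVA 2.5 J cm⁻²) with drug at several concentrations. At 24 h they were resuspended in HBSS with hydroethidine 0.1 μM, DCFDA 2.5 μM or NAO 5.0 μM for 30 min at 37 °C. Flow cytometry used ex 488 nm, em 585 nm (HE) or 530 nm (DCFDA, NAO). Values are means ± SEM, n=3.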

Escherichia coli [14] = assay: Induction of DNA photodamage of Escherichia coli pBR322 exposed to 3.5 J/cm'2 UVA irradiation in presence of endonuclease 3; outline: as §1
Escherichia coli [15] = assay: Induction of DNA photodamage of Escherichia coli pBR322 exposed to 3.5 J/cm'2 UVA irradiation in presence of formamidopyrimidine DNA glycosylase; outline: as §1
Jurkat [16] = assay: Induction of apoptosis in human JURKAT cells homogenate assessed as lipid peroxidation treated 30 mins before 2.5 J/cm'2 UVA irradiation measured after 24 hrs by thiobarbituric acid assay; format: functional, cell-based
Outline: (§3)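 Cells were grown 2 days to confluence, then irradiated in HBSS with drug 10 μM at varied UVA doses. At 24 h, the TBA test was run on supernatant and on cell homogenates. Malonaldehyde was quantified against a 1,1,3,3-tetraethoxypropane standard and expressed as nmol TBARS per total protein.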

Escherichia coli [17] = assay: Induction of DNA photodamage of Escherichia coli pBR322 exposed to 3.5 J/cm'2 UVA irradiation in presence of sodium azide; outline: as §1
Jurkat [18] = assay: Induction of apoptosis in human JURKAT cells assessed as lysosomal damage treated 30 mins before 2.5 J/cm'2 UVA irradiation measured after 24 hrs by flow cytometry; format: functional, cell-based
Outline: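 Jurkat cells were irradiated (2.5 J cm⁻²) with drug at several concentrations. At 24 h cells were stained with acridine orange 5 μg/mL for 15 min at 37 °C, washed, and analysed by flow cytometry (ex 488, em 546 nm).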

LoVo [19] = assay: Photocytotoxicity against human LoVo cells at 1.25 uM treated 30 mins before 2.5 J/cm'2 UVA irradiation measured after 72 hrs by MTT assay in presence of sodium azide; format: functional, cell-based
Outline: (§4)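 LoVo cells were seeded at 5×10³ per well in Ham's F12/10% FCS. Drug 1.25 μM was given with an additive: BHA 10⁻⁵ M, DMTU 1 mM, GSH 1 mM or NaN₃ 10 mM. After 30 min in HBSS at 37 °C, cells received UVA 2.5 J cm⁻², and MTT viability was read 72 h later.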

Nucleic Acid [20] = assay: Induction of DNA photodamage of salmon testes DNA assessed as DNA intercalation by linear dichroism; format: nucleic-acid assay; settings: Salmonidae
Outline: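 Linear dichroism in a flow cell with salmon testes DNA at 2.27 mM in phosphate buffer, ligand/DNA r = 0, 0.02 and 0.04. Absorbance spectra were recorded alongside.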

Nucleic Acid [21] = assay: Induction of DNA photodamage of salmon testes DNA assessed as DNA intercalation by circular dichroism; format: nucleic-acid assay; settings: Salmonidae
Outline: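 Circular dichroism of salmon testes DNA (2 μM) with ligand at ligand/DNA ratios 0.02 and 0.04 in phosphate buffer. Spectra are the average of 4 scans.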

Jurkat [22] = assay: Induction of apoptosis in human JURKAT cells supernatant assessed as lipid peroxidation treated 30 mins before 2.5 J/cm'2 UVA irradiation measured after 24 hrs by thiobarbituric acid assay; format: functional, cell-based; outline: as §3
Escherichia coli [23] = assay: Induction of DNA photodamage of Escherichia coli pBR322 exposed to 3.5 J/cm'2 UVA irradiation; outline: as §1
LoVo [24] = assay: Photocytotoxicity against human LoVo cells at 1.25 uM treated 30 mins before 2.5 J/cm'2 UVA irradiation measured after 72 hrs by MTT assay in presence of N-N'-dimethylthiourea; format: functional, cell-based; outline: as §4
LoVo [25] = assay: Photocytotoxicity against human LoVo cells at 1.25 uM treated 30 mins before 2.5 J/cm'2 UVA irradiation measured after 72 hrs by MTT assay in presence of reduced glutathione; format: functional, cell-based; outline: as §4
Erythrocyte = assay: Induction of protein photodamage of human erythrocyte ghost plasmatic membrane assessed as disappearance of the spectrin subunit bands at 10 uM treated 30 mins before 2.5 J/cm'2 UVA irradiation by electrophoresis; format: cell-based
Outline: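 Erythrocyte ghost membranes (1.0 mg/ml protein) were irradiated with drug at increasing UVA doses.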

LoVo [26] = assay: Photocytotoxicity against human LoVo cells at 1.25 uM treated 30 mins before 2.5 J/cm'2 UVA irradiation measured after 72 hrs by MTT assay in presence of 2,6-di-t-butylhydroxyanisole; format: functional, cell-based; outline: as §4
Jurkat [27] = assay: Induction of apoptosis in human JURKAT cells assessed as reduction in mitochondrial membrane potential at 5 uM treated 30 mins before 2.5 J/cm'2 UVA irradiation measured after 24 hrs by flow cytometry; format: functional, cell-based
Outline: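 Jurkat cells were treated with drug at 5 μM and UVA 2.5 J cm⁻², then sampled at different times after irradiation. Cells were resuspended in HBSS with JC-1 2.5 μM for 10 min at 37 °C, then analysed by flow cytometry. Values are mean ± SEM of three experiments.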

Escherichia coli [28] = assay: Induction of DNA photodamage of Escherichia coli pBR322 exposed to 3.5 J/cm'2 UVA irradiation in presence of mannitol; outline: as §1
Jurkat [29] = assay: Induction of necrosis in human JURKAT cell sat 5.0 uM treated 30 mins before 2.5 J/cm'2 UVA irradiation measured after 24 hrs; format: functional
Outline: (§5)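 Jurkat cells were exposed to drug in HBSS pH 7.2 (from DMSO stock) for 30 min at 37 °C, then given UVA 2.5 J cm⁻² (365 nm) at several concentrations. After 24 h, cells were stained with Annexin V-FITC plus propidium iodide and analysed by flow cytometry (ex 488 nm; em 525 nm FITC, 560–680 nm PI).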

Jurkat [30] = assay: Induction of apoptosis in human JURKAT cells assessed as increase in reactive oxygen species release treated 30 mins before 2.5 J/cm'2 UVA irradiation measured after 24 hrs by hydroethidine staining; format: functional, cell-based; outline: as §2
Jurkat [31] = assay: Induction of apoptosis in human JURKAT cells assessed as caspase 3 activation treated 30 mins before 2.5 J/cm'2 UVA irradiation measured after 24 hrs by colorimetric assay
Jurkat [32] = assay: Induction of apoptosis in human JURKAT cells assessed as increase in reactive oxygen species release treated 30 mins before 2.5 J/cm'2 UVA irradiation measured after 24 hrs by DCFDA staining; format: functional, cell-based; outline: as §2
Jurkat [33] = assay: Induction of apoptosis in human JURKAT cells assessed as annexin V positive cells treated 30 mins before 2.5 J/cm'2 UVA irradiation measured after 24 hrs by flow cytometry; format: functional, cell-based; outline: as §5

SMILES: COc1c2occc2cc2ccc(=O)oc12 [METHOXSALEN]
- IC50 (Jurkat [1]): 1.2 µM
- IC50 (HT-1080 [2]): 1.9 µM
- IC50 [3]: 0.9 µM
- IC50 [4]: 5.5 µM

SMILES: Cc1cc2c(n1-c1ccccc1)CCc1ccc(=O)sc1-2
- IC50 (HT-1080 [5]): 11 µM
- IC50 (Jurkat [1]): 4.2 µM
- IC50 (HT-1080 [2]): 10.5 µM
- IC50 [3]: > 20 µM
- IC50 (Jurkat [6]): 3.5 µM
- IC50 (HL-60 [7]): 6.2 µM
- IC50 (LoVo [8]): > 20 µM
- IC50 (LoVo [9]): 12.3 µM
- IC50 (HL-60 [10]): 2.7 µM
- IC50 [4]: > 20 µM

SMILES: Cc1cc2c3sc(=O)ccc3ccc2n1C
- Activity (Jurkat [11]): Dose-dependent effect
- Activity (Escherichia coli [12]): inactive
- Activity (Jurkat [13]): Active
- Activity (Escherichia coli [14]): Active
- Activity (Escherichia coli [15]): Active
- Activity (Jurkat [16]): Active
- IC50 (HT-1080 [5]): 0.9 µM
- IC50 (Jurkat [1]): 0.5 µM
- Activity (Escherichia coli [17]): inactive
- Activity (Jurkat [18]): Active
- Activity (LoVo [19]): Active
- Activity (Nucleic Acid [20]): inactive
- Activity (Nucleic Acid [21]): inactive
- IC50 (HT-1080 [2]): 0.6 µM
- Activity (Jurkat [22]): Active
- IC50 [3]: 1.6 µM
- IC50 (Jurkat [6]): 0.2 µM
- Activity (Escherichia coli [23]): inactive
- Activity (LoVo [24]): inactive
- Activity (LoVo [25]): inactive
- Activity (Erythrocyte): Active
- Activity (LoVo [26]): inactive
- Activity (Jurkat [27]): Active
- Activity (Escherichia coli [28]): inactive
- Activity (Jurkat [29]): 2%
- Activity (Jurkat [30]): Active
- Activity (Jurkat [31]): Active
- Activity (Jurkat [32]): Active
- Activity (Jurkat [33]): Dose-dependent effect
- IC50 [4]: 2.1 µM

SMILES: Cc1cc2c3sc(=O)ccc3ccc2n1-c1ccccc1
- IC50 (HT-1080 [5]): 5.4 µM
- IC50 (Jurkat [1]): 2.5 µM
- IC50 (HT-1080 [2]): 2 µM
- IC50 [3]: 14.8 µM
- IC50 (Jurkat [6]): 3.5 µM
- IC50 (HL-60 [7]): 2.6 µM
- IC50 (LoVo [8]): 5.1 µM
- IC50 (LoVo [9]): 4.2 µM
- IC50 (HL-60 [10]): 1.3 µM
- IC50 [4]: 17 µM
